Assay [1] relates to A-375. The experiment in a line: Induction of apoptosis in human A375 cells assessed as caspase 8 activation at 2 ug/mL incubated for 6 hrs followed by irradiation with 8 Gy X-ray at 37 degC for 12 hrs by Western blotting method. It is filed as functional, cell-based. The essentials: (§1)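 A375 cells treated with 2 µg/ml alone or with 8 Gy X-ray (6 h pretreatment, then 12 h; 18 h total). RIPA lysates (50 µg protein) run on SDS-PAGE and immunoblotted for caspases and PARP cleavage. Reprobed for β-actin as loading control.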
(A western blot detects proteins with antibodies after separation by electrophoresis.)

Assay [2] relates to A-375. The experiment in a line: Induction of cell cycle arrest in human A375 cells assessed as accumulation at G2/M phase at 4 ug/mL incubated for 18 hrs by propidium iodide staining based flow cytometry (reference value: 13.9%). It is filed as functional. The method, boiled down: (§2)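 A375 cells treated at 10 or 4 µg/ml for 6 h, given 0 or 8 Gy X-ray, then 12 h more. Trypsinized, washed in PBS, fixed overnight in ice-cold 75% ethanol at −20 °C. Stained with propidium iodide, 30 min at 37 °C in the dark; DNA content and sub-G1 population read by flow cytometry.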
(In general: Flow cytometry measures light scatter and fluorescence of single cells or particles in a stream.)

Assay [3] relates to A-375. The assay can be described thus: Increase in Bax expression in human A375 cells at 4 ug/mL incubated for 6 hrs followed by irradiation with 8 Gy X-ray at 37 degC for 12 hrs by Western blotting method. It is filed as functional, cell-based. The essentials: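 A375 cells pretreated 6 h with compound at 4 µg/ml, given 0 or 8 Gy X-ray, then incubated 12 h more. Lysed in RIPA buffer, pH 7.4, with protease and phosphatase inhibitors; 50 µg protein run on SDS-PAGE and blotted to nitrocellulose. Blocked in 5% milk; primary antibodies 1:1000, 10 h at 4 °C; HRP secondary 1:2000.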

In assay [4] the test system is A-375. The experiment in a line: Induction of apoptosis in human A375 cells assessed as caspase 9 activation at 2 ug/mL incubated for 6 hrs followed by irradiation with 8 Gy X-ray at 37 degC for 12 hrs by Western blotting method. It is filed as functional, cell-based. The method, boiled down: as §1
Assay [5] deals with A-375. The assay can be described thus: Induction of cell cycle arrest in human A375 cells assessed as accumulation at S phase at 4 ug/mL incubated for 6 hrs followed by irradiation with 8 Gy X-ray at 37 degC for 12 hrs by propidium iodide staining based flow cytometry (reference value: 7.9%). It is filed as functional. The method, boiled down: as §2
Assay [6] relates to A-375. The experiment in a line: Induction of apoptosis in human A375 cells assessed as caspase 9 activation at 2 ug/mL incubated for 18 hrs by Western blotting method. It is filed as functional, cell-based. The method, boiled down: as §1
In assay [7] the test system is A-375. The experiment in a line: Induction of cell cycle arrest in human A375 cells assessed as accumulation at G1/G0 phase at 4 ug/mL incubated for 18 hrs by propidium iodide staining based flow cytometry (reference value: 48.9%). It is filed as functional. The essentials:
as §2

The subject of assay [8] is A-375. The assay can be described thus: Induction of apoptosis in human A375 cells assessed as accumulation at subG1 phase at 4 ug/mL incubated for 18 hrs by propidium iodide staining based flow cytometry (reference value: 1.8%). It is filed as functional. The method, boiled down:
as §2

The target of assay [9] is Thioredoxin reductase (Homo sapiens) (UniProt Q16881+Q9NNW7+Q86VQ6). The experiment in a line: Inhibition of TrxR antioxidant enzyme activity in human A375 cells at 2 ug/mL incubated for 6 hrs followed by irradiation with 8 Gy X-ray at 37 degC for 12 hrs by insulin reduction assay. It is filed as cell-based. Conditions: A-375.
Assay [10] concerns A-375. The assay can be described thus: Induction of apoptosis in human A375 cells assessed as PARP cleavage at 2 ug/mL incubated for 6 hrs followed by irradiation with 8 Gy X-ray at 37 degC for 12 hrs by Western blotting method. It is filed as functional, cell-based. The essentials:
as §1

Structures are written as SMILES. Activity calls are given as the source filed them. The calls are words filed in the database; no cut-off is given here.

Regarding `COc1cc(-c2nc3cc(-c4ccc5n[se]nc5c4)ccc3[nH]2)cc(OC)c1OC`, the outcome with A-375 [1], in the assay on A-375 [3], with A-375 [4], in the assay on A-375 [6] and with A-375 [10] was Active. In addition, the Activity in the assay on A-375 [2] is on record as 44.4%; with A-375 [5], 30.6%; in the assay on A-375 [7], 21.6%; in the assay on A-375 [8], 36.2%. In [9], the inhibition result was “Active”.

For the origin of these results see ChEMBL document CHEMBL3352644, “Selenadiazole derivatives as potent thioredoxin reductase inhibitors that enhance the radiosensitivity of cancer cells” (Eur J Med Chem, 2014).
